Data set [1] is described as follows: Partition coefficient, log P of the compound. It is filed as physicochemical. The settings on record: octanol/water.
Another data set deals with U-937. The experiment in a line: Cytotoxicity against human U937 cells after 72 hrs by MTS assay. It is filed as functional, cell-based. The settings on record: U-937, 72 h. The procedure, abridged:
(§1)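 Exposed to a range of compound concentrations for 72 hr. Viability by MTS/PMS, absorbance at 490 nm. IC50 from logistic dose-response fits, mean of at least three experiments ± SEM.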
(Formazan colour is commonly taken as a measure of viable cells.)

The test system of data set [2] is Mus musculus. Kind of data set: Toxicity in Plasmodium berghei ANKA infected perorally dosed BALB/c mice (Mus musculus) assessed as induction of behavioral changes administered as single dose. It is filed as organism-based. To be noted: in vivo, po. An outline of the steps:
(§2)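 Male 5-week-old mice of about 22 g, infected i.p. on day 0 with 2 × 10^7 P. berghei ANKA-parasitized erythrocytes. At 24 h they received one oral dose in 7:3 Tween 80:ethanol diluted with water, 5 mice per group. Animals were watched to day 30 for overt toxicity and behavioral change.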

The subject of another data set is UACC-62. Kind of data set: Cytotoxicity against human UACC62 cells after 72 hrs by SRB assay. It is filed as functional, cell-based. To be noted: UACC-62, 72 h. The procedure, abridged:
(§3)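 Then 72 hr with a range of compound concentrations. Fixed overnight at 4 °C in 10% TCA, stained 30 min with 0.057% w/v sulforhodamine B in 1% acetic acid, dye solubilised in 10 mM Tris base, read at 510 nm.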
(Sulforhodamine B stains cellular protein and so reports cell mass.)

A short description of data set [3]: Cytotoxicity against human Hs888Lu cells after 72 hrs by SRB assay. It is filed as cell-based. An outline of the steps: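 Non-cancerous immortalized fibroblasts grown in DMEM with 10% FBS and 1% pen/strep at 37 °C, 5% CO2, allowed ≥5 h to attach. Dosed over a concentration range for 72 hr. IC50 by logistic curve fitting, at least three experiments ± SEM.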

The next data set deals with MEF. The experiment in a line: Cytotoxicity against mouse wild type MEF cells after 72 hrs by SRB assay. It is filed as cell-based. An outline of the steps:
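Non-cancerous immortalized fibroblasts grown in DMEM with 10% FBS and 1% pen/strep at 37 °C, 5% CO2, allowed ≥5 h to attach. Dosed over a concentration range for 72 hr. Biomass by SRB: TCA fixation overnight at 4 °C, 0.057% SRB stain for 30 min, Tris solubilisation, A510. IC50 by logistic curve fitting, at least three experiments ± SEM.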

For the next data set, the system named is HL-60. Kind of data set: Cytotoxicity against human HL60 cells after 72 hrs by MTS assay. The format is functional, cell-based. To be noted: HL-60, 72 h. An outline of the steps:
as §1

For another data set, the system named is SK-MEL-5. Kind of data set: Cytotoxicity against human SK-MEL-5 cells after 72 hrs by SRB assay. It is filed as functional, cell-based. The settings on record: SK-MEL-5, 72 h. The procedure, abridged: as §3
The next data set has as its system HeLa. Kind of data set: Cytotoxicity against human HeLa cells after 72 hrs by SRB assay. The format is functional, cell-based. The procedure, abridged: as §3
Data set [4] has as its system Mus musculus. The experiment in a line: Toxicity in Plasmodium berghei ANKA infected BALB/c mice (Mus musculus) assessed as induction of adverse effects at 144 mg/kg, perorally administered as single dose. It is filed as organism-based. Also noted: dose 144 mg/kg, route oral. To be noted: in vivo, po. An outline of the steps:
as §2

For data set [5], the system named is Plasmodium berghei. Kind of data set: Antiplasmodial activity as survival in Plasmodium berghei ANKA infected BALB/c mice (Mus musculus) after single 13 mg/kg peroral dose. The format is functional. To be noted: route oral.
Data set [6] concerns Plasmodium berghei. Kind of data set: Antiplasmodial activity as survival in Plasmodium berghei ANKA infected BALB/c mice (Mus musculus) at 30 mg/kg peroral dose. The format is functional. To be noted: route oral.
Data set [7] has as its system Plasmodium berghei. Kind of data set: Antiplasmodial activity as reduced parasitaemia in Plasmodium berghei ANKA infected BALB/c mice (Mus musculus) at 30 mg/kg peroral dose. It is filed as functional. Also noted: scale not given: the % may be the effect or the level left. To be noted: route oral.

Bounds are passed on as bounds.

Consider `CCN(CC)C(=O)OCc1ccc(S(=O)(=O)CC(C[C@H]2O[C@@H]3C[C@]4(C)CC[C@H]5[C@H](C)CC[C@@H]([C@H]2C)[C@@]35OO4)C[C@H]2O[C@@H]3C[C@]4(C)CC[C@H]5[C@H](C)CC[C@@H]([C@H]2C)[C@@]35OO4)cc1`, for which, in data set [1] (read-out: logP), the logP was 8.3.
With `C[C@H]1[C@@H](CC(C[C@H]2O[C@@H]3C[C@]4(C)CC[C@H]5[C@H](C)CC[C@@H]([C@H]2C)[C@@]35OO4)CS(=O)(=O)c2ccc(COC(=O)N(C)C)cc2)O[C@@H]2C[C@]3(C)CC[C@H]4[C@H](C)CC[C@@H]1[C@@]24OO3`, the IC50 in the data set on U-937 was 280 nM; in the data set with UACC-62, 40 nM; in [3], above 50000 nM; in the data set with MEF, above 50000 nM; in the data set with HL-60 it was 60 nM; in the data set with SK-MEL-5, 60 nM. This compound returned an IC50 with HeLa of 110 nM. In addition, the Activity result in the data set on Mus musculus [2] and in the data set with Mus musculus [4] was “Non-toxic” each time. Moreover, the logP in [1] (read-out: logP) stood at 7.6.
Regarding `CCOP(=O)(OCC)OCc1ccc(S(=O)(=O)CC(C[C@H]2O[C@@H]3C[C@]4(C)CC[C@H]5[C@H](C)CC[C@@H]([C@H]2C)[C@@]35OO4)C[C@H]2O[C@@H]3C[C@]4(C)CC[C@H]5[C@H](C)CC[C@@H]([C@H]2C)[C@@]35OO4)cc1`, the logP in data set [1] (read-out: logP) was found to be 8.8.
`C[C@H]1[C@@H](CC(C[C@H]2O[C@@H]3C[C@]4(C)CC[C@H]5[C@H](C)CC[C@@H]([C@H]2C)[C@@]35OO4)CS(=O)(=O)CCCCCCO)O[C@@H]2C[C@]3(C)CC[C@H]4[C@H](C)CC[C@@H]1[C@@]24OO3` showed a logP in data set [1] of 9.5.
Turning to `C[C@H]1[C@@H](CC(C[C@H]2O[C@@H]3C[C@]4(C)CC[C@H]5[C@H](C)CC[C@@H]([C@H]2C)[C@@]35OO4)CS(=O)(=O)c2ccc(CO)cc2)O[C@@H]2C[C@]3(C)CC[C@H]4[C@H](C)CC[C@@H]1[C@@]24OO3`, the IC50 with U-937 was 280 nM; in the data set with UACC-62, 30 nM; in data set [3], above 50000 nM; in the data set on MEF it was above 50000 nM; in the data set on HL-60 it was 130 nM; with SK-MEL-5, 140 nM. In the data set on HeLa, this compound came in with an IC50 of 1100 nM. The logP in data set [1] (read-out: logP) turned out to be 7.
As for `C[C@H]1[C@@H](CC(C[C@H]2O[C@@H]3C[C@]4(C)CC[C@H]5[C@H](C)CC[C@@H]([C@H]2C)[C@@]35OO4)CS(=O)(=O)Cc2ccc(F)cc2)O[C@@H]2C[C@]3(C)CC[C@H]4[C@H](C)CC[C@@H]1[C@@]24OO3`, in data set [1] (read-out: logP), the logP turned out to be 7.8.
Take `COc1cccc2c1C(=O)c1c(O)c3c(c(O)c1C2=O)C[C@@](O)(C(=O)CO)C[C@@H]3O[C@H]1C[C@H](N)[C@H](O)[C@H](C)O1` [DOXORUBICIN]: in the data set on MEF, the IC50 stood at 3400 nM.
`Cl.OC(c1cc(C(F)(F)F)nc2c(C(F)(F)F)cccc12)C1CCCCN1` (configuration not stated) [MEFLOQUINE HYDROCHLORIDE]: the Survival in the data set on Plasmodium berghei [5] turned out to be 11 days.
With `CC(C)(N)CNC(=O)C[C@H]1CC[C@]2(CC1)OO[C@]1(O2)C2CC3CC(C2)CC1C3` [OZ277], the Survival in the data set on Plasmodium berghei [6] amounted to 10.7 days. Moreover, the Activity in the data set on Plasmodium berghei [7] stood at 99.95%.
`C[C@H]1[C@H](OC(=O)CCC(=O)[O-])O[C@@H]2O[C@@]3(C)CC[C@H]4[C@H](C)CC[C@@H]1[C@@]24OO3.[Na+]` [SODIUM ARESUNATE] displayed a Survival in the data set on Plasmodium berghei [6] of 7.6 days.

As usually defined, the logP is the decadic logarithm of the partition coefficient of the neutral form, usually between octanol and water. One may read the IC50 as the concentration needed to halve the response being measured.
